The text below walks through data of ChEMBL document CHEMBL4229449, “Synthesis and antimicrobial studies of hydrazone derivatives of 4-[3-(2,4-difluorophenyl)-4-formyl-1H-pyrazol-1-yl]benzoic acid and 4-[3-(3,4-difluorophenyl)-4-formyl-1H-pyrazol-1-yl]benzoic acid” (Bioorg Med Chem Lett, 2018).

Converted amounts (≈) assume the structure as drawn. The source made the active and inactive calls. The rule behind the calls is not given here.

The subject of data set [1] is Staphylococcus aureus. Kind of data set: Antimicrobial activity against Staphylococcus aureus by broth microdilution method. Format: functional.
The subject of data set [2] is Staphylococcus aureus. Kind of data set: Antimicrobial activity against methicillin-resistant Staphylococcus aureus by broth microdilution method. The data set is classed as functional.
The test system of the next data set is Klebsiella aerogenes. The data set can be described thus: Antimicrobial activity against Enterobacter aerogenes by broth microdilution method. The data set is classed as functional, organism-based.
A further data set relates to Bacillus subtilis. The data set can be described thus: Antimicrobial activity against Bacillus subtilis by broth microdilution method. The data set is classed as functional.
The subject of another data set is Acinetobacter baumannii. Kind of data set: Antimicrobial activity against Acinetobacter baumannii by broth microdilution method. Format: functional.
The next data set relates to Pseudomonas aeruginosa. The data set can be described thus: Antimicrobial activity against Pseudomonas aeruginosa by broth microdilution method. The data set is classed as functional, organism-based.
Data set [3] relates to HEK293. The data set can be described thus: Cytotoxicity against human HEK293 cells assessed as reduction in cell viability at 25 to 50 ug/ml after 24 hrs by resazurin dye based method. The conditions noted are these: hek293, 24 h. An outline of the steps:
(§1)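 HEK-293 human embryonic kidney cells were exposed to test compounds at 25 and 50 μg/mL and incubated for 24 h. Growth inhibition was read by resazurin assay and expressed as percent cell viability.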

Data set [4] has as its system Panel NCI-60 (60 carcinoma cell lines). Kind of data set: Cytotoxicity against human NCI60 cells assessed as reduction in cell viability at 10 uM after 24 hrs by resazurin dye based method.
Data set [5] deals with HEK293. Kind of data set: Cytotoxicity against human HEK293 cells assessed as reduction in cell viability at 50 ug/ml after 24 hrs by resazurin dye based method. The conditions noted are these: hek293, 24 h. An outline of the steps:
as §1

With `O=C(O)c1ccc(-n2cc(/C=N/Nc3ccc([N+](=O)[O-])cc3)c(-c3ccc(F)c(F)c3)n2)cc1`, the MIC result in the data set with Staphylococcus aureus [1], with Staphylococcus aureus [2], with Klebsiella aerogenes, with Bacillus subtilis, in the data set with Acinetobacter baumannii and in the data set on Pseudomonas aeruginosa was “inactive” throughout.

Regarding `O=C(O)c1ccc(-n2cc(/C=N/Nc3cccc(F)c3)c(-c3ccc(F)c(F)c3)n2)cc1`, the MIC was found to be 12.5 µg/mL (≈ 28.6 µM) against Staphylococcus aureus [1], 12.5 µg/mL (≈ 28.6 µM) against Staphylococcus aureus [2], 12.5 µg/mL (≈ 28.6 µM) in the data set on Bacillus subtilis and 6.25 µg/mL (≈ 14.3 µM) in the data set on Acinetobacter baumannii. In addition, the MIC entry with Klebsiella aerogenes and in the data set with Pseudomonas aeruginosa was “inactive” each time. In addition, the Activity result in the data set on HEK293 [3] is on record as “Non-Toxic”; in data set [4], “Non-Toxic”; in the data set on HEK293 [5], > 80%.

Consider `O=C(O)c1ccc(-n2cc(/C=N/Nc3c(F)c(F)c(F)c(F)c3F)c(-c3ccc(F)cc3F)n2)cc1`, for which the MIC result with Staphylococcus aureus [1], in the data set on Staphylococcus aureus [2], with Klebsiella aerogenes, with Bacillus subtilis, in the data set with Acinetobacter baumannii and in the data set with Pseudomonas aeruginosa was “inactive” each time.

On to `O=C(O)c1ccc(-n2cc(/C=N/Nc3ccc([N+](=O)[O-])cc3)c(-c3ccc(F)cc3F)n2)cc1`, for which the MIC result with Staphylococcus aureus [1], in the data set with Staphylococcus aureus [2], with Klebsiella aerogenes, in the data set with Bacillus subtilis, with Acinetobacter baumannii and in the data set with Pseudomonas aeruginosa was “inactive” in each case.

Consider `O=C(O)c1ccc(-n2cc(/C=N/Nc3ccccc3)c(-c3ccc(F)c(F)c3)n2)cc1`, for which the MIC in the data set with Staphylococcus aureus [1] amounted to 25 µg/mL (≈ 59.8 µM); against Staphylococcus aureus [2], 25 µg/mL (≈ 59.8 µM); in the data set with Bacillus subtilis, 25 µg/mL (≈ 59.8 µM); against Acinetobacter baumannii it was 6.25 µg/mL (≈ 14.9 µM). In addition, the MIC entry in the data set with Klebsiella aerogenes and in the data set on Pseudomonas aeruginosa was “inactive” each time. The Activity result is “Non-Toxic” in the data set on HEK293 [3], “Non-Toxic” in data set [4] and > 80% in the data set on HEK293 [5].

On to `O=C(O)c1ccc(-n2cc(/C=N/Nc3cc(F)ccc3F)c(-c3ccc(F)cc3F)n2)cc1`, for which the MIC against Staphylococcus aureus [1] was 12.5 µg/mL (≈ 27.5 µM); against Staphylococcus aureus [2] it was 12.5 µg/mL (≈ 27.5 µM); against Bacillus subtilis, 3.12 µg/mL (≈ 6.87 µM); against Acinetobacter baumannii it was 12.5 µg/mL (≈ 27.5 µM). Further, the MIC entry in the data set with Klebsiella aerogenes and in the data set with Pseudomonas aeruginosa was “inactive” in each case.

In the case of `O=C(O)c1ccc(N/N=C/c2cn(-c3ccc(C(=O)O)cc3)nc2-c2ccc(F)cc2F)cc1`, the MIC entry in the data set on Staphylococcus aureus [1], in the data set with Staphylococcus aureus [2], in the data set on Klebsiella aerogenes, in the data set with Bacillus subtilis, with Acinetobacter baumannii and in the data set on Pseudomonas aeruginosa was “inactive” throughout.

As for `O=C(O)c1ccc(-n2cc(/C=N/Nc3cc(F)ccc3F)c(-c3ccc(F)c(F)c3)n2)cc1`, the MIC result in the data set with Staphylococcus aureus [1], in the data set with Staphylococcus aureus [2], in the data set on Klebsiella aerogenes and in the data set with Pseudomonas aeruginosa was “inactive” throughout. Moreover, the MIC in the data set on Bacillus subtilis worked out at 3.12 µg/mL (≈ 6.88 µM); against Acinetobacter baumannii, 6.25 µg/mL (≈ 13.8 µM). For the same compound, the Activity entry in the data set with HEK293 [3] is given as “Non-Toxic”; in data set [4] it was “Non-Toxic”; in the data set on HEK293 [5], 69%.

On to `O=C(O)c1ccc(-n2cc(/C=N/Nc3cccc(F)c3)c(-c3ccc(F)cc3F)n2)cc1`, for which the MIC in the data set with Staphylococcus aureus [1] worked out at 25 µg/mL (≈ 57.3 µM); in the data set on Staphylococcus aureus [2], 25 µg/mL (≈ 57.3 µM); against Bacillus subtilis it was 12.5 µg/mL (≈ 28.6 µM); with Acinetobacter baumannii, 6.25 µg/mL (≈ 14.3 µM). Further, the MIC entry in the data set on Klebsiella aerogenes and in the data set with Pseudomonas aeruginosa was “inactive” throughout. Further, the Activity result is “Non-Toxic” with HEK293 [3], “Non-Toxic” in data set [4] and > 80% in the data set with HEK293 [5].

Regarding `O=C(O)c1ccc(N/N=C/c2cn(-c3ccc(C(=O)O)cc3)nc2-c2ccc(F)c(F)c2)cc1`, the MIC entry in the data set on Staphylococcus aureus [1], in the data set on Staphylococcus aureus [2], with Klebsiella aerogenes, in the data set on Bacillus subtilis, in the data set with Acinetobacter baumannii and with Pseudomonas aeruginosa was “inactive” in each case.

For `O=C(O)c1ccc(-n2cc(/C=N/N3CCCCC3)c(-c3ccc(F)cc3F)n2)cc1`, the MIC result with Staphylococcus aureus [1], with Staphylococcus aureus [2], in the data set with Klebsiella aerogenes, with Bacillus subtilis, in the data set on Acinetobacter baumannii and in the data set on Pseudomonas aeruginosa was “inactive” each time.

On to `O=C(O)c1ccc(-n2cc(/C=N/Nc3cccc(C(=O)O)c3)c(-c3ccc(F)cc3F)n2)cc1`, for which the MIC result with Staphylococcus aureus [1], in the data set on Staphylococcus aureus [2], in the data set on Klebsiella aerogenes, in the data set on Bacillus subtilis, in the data set on Acinetobacter baumannii and in the data set on Pseudomonas aeruginosa was “inactive” each time.

Turning to `O=C(O)c1ccc(-n2cc(/C=N/Nc3ccc(Cl)cc3)c(-c3ccc(F)c(F)c3)n2)cc1`, the MIC against Staphylococcus aureus [1] was found to be 6.25 µg/mL (≈ 13.8 µM); in the data set with Staphylococcus aureus [2] it was 6.25 µg/mL (≈ 13.8 µM); with Bacillus subtilis it was 6.25 µg/mL (≈ 13.8 µM); against Acinetobacter baumannii it was 1.56 µg/mL (≈ 3.44 µM). Besides, the MIC result with Klebsiella aerogenes and in the data set on Pseudomonas aeruginosa was “inactive” each time. The Activity entry is “Non-Toxic” with HEK293 [3], “Non-Toxic” in data set [4] and > 80% in the data set with HEK293 [5].

As to `O=C(O)c1ccc(-n2cc(/C=N/Nc3ccccc3F)c(-c3ccc(F)c(F)c3)n2)cc1`, the MIC against Staphylococcus aureus [1] turned out to be 12.5 µg/mL (≈ 28.6 µM); in the data set with Staphylococcus aureus [2], 12.5 µg/mL (≈ 28.6 µM); against Bacillus subtilis it was 12.5 µg/mL (≈ 28.6 µM); against Acinetobacter baumannii it was 6.25 µg/mL (≈ 14.3 µM). Besides, the MIC entry with Klebsiella aerogenes and in the data set on Pseudomonas aeruginosa was “inactive” each time. Besides, the Activity result in the data set with HEK293 [3] was “Non-Toxic”; in data set [4] it was “Non-Toxic”; with HEK293 [5] it was > 80%.

The compound `O=C(O)c1cn(C2CC2)c2cc(N3CCNCC3)c(F)cc2c1=O` [CIPROFLOXACIN] had an MIC with Bacillus subtilis of 1.56 µg/mL (≈ 4.71 µM).

Regarding `CN[C@H](CC(C)C)C(=O)N[C@H]1C(=O)N[C@@H](CC(N)=O)C(=O)N[C@H]2C(=O)N[C@H]3C(=O)N[C@H](C(=O)N[C@H](C(=O)O)c4cc(O)cc(O)c4-c4cc3ccc4O)[C@H](O)c3ccc(c(Cl)c3)Oc3cc2cc(c3O[C@@H]2O[C@H](CO)[C@@H](O)[C@H](O)[C@H]2O[C@H]2C[C@](C)(N)[C@H](O)[C@H](C)O2)Oc2ccc(cc2Cl)[C@H]1O` [VANCOMYCIN], the MIC was 6.25 µg/mL (≈ 4.31 µM) against Staphylococcus aureus [1] and 12.5 µg/mL (≈ 8.63 µM) against Staphylococcus aureus [2].

In the case of `O=C(O)c1ccc(-n2cc(/C=N/Nc3ccc(F)cc3)c(-c3ccc(F)cc3F)n2)cc1`, the MIC with Staphylococcus aureus [1] was found to be 25 µg/mL (≈ 57.3 µM); against Staphylococcus aureus [2], 25 µg/mL (≈ 57.3 µM); against Bacillus subtilis it was 6.25 µg/mL (≈ 14.3 µM); in the data set with Acinetobacter baumannii, 6.25 µg/mL (≈ 14.3 µM). Besides, the MIC result with Klebsiella aerogenes and in the data set with Pseudomonas aeruginosa was “inactive” throughout.

For `O=C(O)c1ccc(-n2cc(/C=N/Nc3ccc(F)cc3)c(-c3ccc(F)c(F)c3)n2)cc1`, the MIC in the data set with Staphylococcus aureus [1] is 25 µg/mL (≈ 57.3 µM); against Staphylococcus aureus [2], 25 µg/mL (≈ 57.3 µM); in the data set on Bacillus subtilis, 25 µg/mL (≈ 57.3 µM); in the data set with Acinetobacter baumannii it was 6.25 µg/mL (≈ 14.3 µM). Also, the MIC result in the data set with Klebsiella aerogenes and with Pseudomonas aeruginosa was “inactive” throughout. Also, the Activity entry in the data set on HEK293 [3] is on record as “Non-Toxic”; in data set [4], “Non-Toxic”; in the data set on HEK293 [5] it was > 80%.

`O=C(O)c1ccc(-n2cc(/C=N/Nc3ccccc3F)c(-c3ccc(F)cc3F)n2)cc1`: the MIC in the data set with Staphylococcus aureus [1] worked out at 25 µg/mL (≈ 57.3 µM); against Staphylococcus aureus [2], 25 µg/mL (≈ 57.3 µM); in the data set with Bacillus subtilis, 12.5 µg/mL (≈ 28.6 µM); with Acinetobacter baumannii, 12.5 µg/mL (≈ 28.6 µM). Further, the MIC result in the data set with Klebsiella aerogenes and in the data set with Pseudomonas aeruginosa was “inactive” throughout. The values for the Activity entry (with HEK293 [3]; in data set [4]; in the data set with HEK293 [5]) were “Non-Toxic”, “Non-Toxic” and > 80%, respectively.

`CN1CCN(/N=C/c2cn(-c3ccc(C(=O)O)cc3)nc2-c2ccc(F)c(F)c2)CC1`: the MIC result in the data set with Staphylococcus aureus [1], with Staphylococcus aureus [2], with Klebsiella aerogenes, in the data set with Bacillus subtilis, in the data set with Acinetobacter baumannii and with Pseudomonas aeruginosa was “inactive” throughout.

On to `O=C(O)c1ccc(-n2cc(/C=N/Nc3c(F)c(F)cc(F)c3F)c(-c3ccc(F)cc3F)n2)cc1`, for which the MIC result with Staphylococcus aureus [1], in the data set on Staphylococcus aureus [2], in the data set with Klebsiella aerogenes, in the data set with Bacillus subtilis, in the data set with Acinetobacter baumannii and in the data set with Pseudomonas aeruginosa was “inactive” throughout.

Turning to `O=C(O)c1ccc(-n2cc(/C=N/Nc3ccccc3)c(-c3ccc(F)cc3F)n2)cc1`, the MIC in the data set with Staphylococcus aureus [1], against Staphylococcus aureus [2], in the data set on Bacillus subtilis and in the data set on Acinetobacter baumannii was 25 µg/mL (≈ 59.8 µM) in each case. The MIC entry with Klebsiella aerogenes and in the data set on Pseudomonas aeruginosa was “inactive” in each case. The Activity result is on record as “Non-Toxic” in the data set with HEK293 [3], “Non-Toxic” in [4] and > 80% in the data set on HEK293 [5].

In the case of COLISTIN, the MIC is 0.39 µg/mL against Klebsiella aerogenes, 12.5 µg/mL in the data set with Acinetobacter baumannii and 0.78 µg/mL with Pseudomonas aeruginosa.

Take `O=C(O)c1ccc(-n2cc(/C=N/Nc3c(F)c(F)cc(F)c3F)c(-c3ccc(F)c(F)c3)n2)cc1`: the results for the MIC against Staphylococcus aureus [1], against Staphylococcus aureus [2] and in the data set on Bacillus subtilis were 12.5 µg/mL (≈ 25.5 µM), 12.5 µg/mL (≈ 25.5 µM) and 6.25 µg/mL (≈ 12.7 µM), respectively. Besides, the MIC result in the data set with Klebsiella aerogenes, with Acinetobacter baumannii and in the data set on Pseudomonas aeruginosa was “inactive” in each case.

For the compound `CN1CCN(/N=C/c2cn(-c3ccc(C(=O)O)cc3)nc2-c2ccc(F)cc2F)CC1`, the MIC result with Staphylococcus aureus [1], with Staphylococcus aureus [2], in the data set on Klebsiella aerogenes, in the data set on Bacillus subtilis, in the data set with Acinetobacter baumannii and in the data set with Pseudomonas aeruginosa was “inactive” each time.
